Test results taken from ChEMBL document CHEMBL1949521, “Discovery of CC-930, an orally active anti-fibrotic JNK inhibitor” (Bioorg Med Chem Lett, 2012).
Values belong to the compound of their own block, whether it stands above or below them.

Columns and labels:
[1] = molecular target: c-Jun N-terminal kinase, JNK (Homo sapiens, UniProt P45983+P53779+P45984); assay: Inhibition of JNK-mediated GST tagged c-Jun phosphorylation in human Jurkat T cells compound treated for 30 mins prior anisomycin stimulation measured after 40 mins by fluorescence spectrophotometry; format: cell-based
[2] = molecular target: Mitogen-activated protein kinase 14 (Homo sapiens, UniProt Q16539); assay: Inhibition of p38alpha using myelin basic protein as substrate preincubated for 15 mins prior ATP addition measured after 60 mins by scintillation counting
Mitogen-activated protein kinase 14, sequence (Q16539 whole entry): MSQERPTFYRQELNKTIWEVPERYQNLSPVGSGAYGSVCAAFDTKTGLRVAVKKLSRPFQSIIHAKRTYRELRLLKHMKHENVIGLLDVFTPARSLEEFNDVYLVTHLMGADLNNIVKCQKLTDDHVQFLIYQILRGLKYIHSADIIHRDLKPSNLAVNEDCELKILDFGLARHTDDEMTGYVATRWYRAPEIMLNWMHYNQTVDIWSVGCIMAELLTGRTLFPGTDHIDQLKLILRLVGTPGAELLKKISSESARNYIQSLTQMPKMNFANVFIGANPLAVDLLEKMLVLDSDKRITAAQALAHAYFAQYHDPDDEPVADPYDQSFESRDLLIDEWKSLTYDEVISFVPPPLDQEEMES

[3] = molecular target: Mitogen-activated protein kinase 8 (Homo sapiens, UniProt P45983); assay: Inhibition of hexa-His-tagged JNK1 expressed in baculoviral system using GST-tagged c-Jun as substrate preincubated for 15 mins prior ATP addition measured after 60 mins by scintillation counting
Mitogen-activated protein kinase 8, sequence (P45983 whole entry): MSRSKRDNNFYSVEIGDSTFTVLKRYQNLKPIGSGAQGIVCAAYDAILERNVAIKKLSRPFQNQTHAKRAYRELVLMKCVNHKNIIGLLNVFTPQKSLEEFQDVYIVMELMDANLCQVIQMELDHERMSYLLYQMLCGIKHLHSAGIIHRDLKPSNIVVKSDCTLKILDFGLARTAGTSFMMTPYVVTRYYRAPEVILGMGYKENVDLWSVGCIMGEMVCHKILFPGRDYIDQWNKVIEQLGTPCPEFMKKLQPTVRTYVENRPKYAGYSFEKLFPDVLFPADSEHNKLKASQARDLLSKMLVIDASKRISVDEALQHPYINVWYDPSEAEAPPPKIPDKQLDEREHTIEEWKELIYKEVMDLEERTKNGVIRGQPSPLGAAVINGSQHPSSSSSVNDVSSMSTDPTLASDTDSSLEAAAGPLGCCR

[4] = Tmax in cynomolgus monkey at 10 mg/kg, po; format: ADME, organism-based, Macaca fascicularis; design: dose 10 mg/kg, route oral; conditions: in vivo
Outline: (§1)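 Oral dose of 10 mg/kg given as a suspension in aqueous 0.5% CMC/0.25% Tween 80. Plasma AUC, Cmax and Tmax were taken from the oral arm. Bioavailability was derived against the intravenous arm in the same species.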

[5] = AUC in rat at 10 mg/kg, po; format: ADME, organism-based; design: dose 10 mg/kg, route oral; conditions: plasma; outline: as §1
[6] = Oral bioavailability in cynomolgus monkey at 10 mg/kg; format: ADME, organism-based, Macaca fascicularis; conditions: in vivo; outline: as §1
[7] = AUC in cynomolgus monkey at 10 mg/kg, po; format: ADME, organism-based, Macaca fascicularis; design: dose 10 mg/kg, route oral; conditions: plasma; outline: as §1
[8] = Volume of distribution at steady state in dog at 1 mg/kg, iv; format: ADME, organism-based, Canis lupus familiaris; design: dose 1 mg/kg, route intravenous; conditions: in vivo, read-out: Vdss
[9] = Clearance in cynomolgus monkey at 1 mg/kg, iv; format: ADME, organism-based, Macaca fascicularis; design: dose 1 mg/kg, route intravenous; conditions: in vivo
Outline: (§2)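 Intravenous dose of 1 mg/kg given to monkeys in a solution of 5% DMA and 95% isotonic citrate buffer (50 mM, pH 5.0).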

[10] = AUC in dog at 10 mg/kg, po; format: ADME, organism-based, Canis lupus familiaris, Plasma; design: dose 10 mg/kg, route oral; conditions: plasma; outline: as §1
[11] = Volume of distribution at steady state in cynomolgus monkey at 1 mg/kg, iv; format: ADME, organism-based, Macaca fascicularis; design: dose 1 mg/kg, route intravenous; conditions: in vivo, read-out: Vdss; outline: as §2
[12] = Mean residence time in dog at 1 mg/kg, iv; format: ADME, organism-based, Canis lupus familiaris; design: dose 1 mg/kg, route intravenous; conditions: in vivo
[13] = Oral bioavailability in dog at 10 mg/kg; format: ADME, organism-based, Canis lupus familiaris; conditions: in vivo; outline: as §1
[14] = molecular target: Mitogen-activated protein kinase 10 (Homo sapiens, UniProt P53779); assay: Inhibition of hexa-His-tagged JNK3 expressed in baculoviral system using GST-tagged cJun as substrate preincubated for 15 mins prior ATP addition measured after 60 mins by scintillation counting
Mitogen-activated protein kinase 10, sequence (P53779 whole entry): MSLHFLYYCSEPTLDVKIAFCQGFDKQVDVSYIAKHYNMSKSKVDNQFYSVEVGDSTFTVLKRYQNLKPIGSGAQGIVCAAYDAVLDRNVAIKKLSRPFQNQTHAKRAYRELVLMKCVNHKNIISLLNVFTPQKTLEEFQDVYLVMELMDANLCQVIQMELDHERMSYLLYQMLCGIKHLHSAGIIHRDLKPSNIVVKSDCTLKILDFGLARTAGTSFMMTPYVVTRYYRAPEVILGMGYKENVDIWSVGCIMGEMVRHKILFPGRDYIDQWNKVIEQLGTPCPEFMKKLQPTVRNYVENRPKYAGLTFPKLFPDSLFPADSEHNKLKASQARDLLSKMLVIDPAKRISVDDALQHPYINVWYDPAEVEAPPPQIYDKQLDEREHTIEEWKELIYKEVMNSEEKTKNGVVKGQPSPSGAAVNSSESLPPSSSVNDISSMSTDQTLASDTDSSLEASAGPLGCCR

[15] = molecular target: Mitogen-activated protein kinase 9 (Homo sapiens, UniProt P45984); assay: Inhibition of hexa-His-tagged JNK2 expressed in baculoviral system using GST-tagged cJun as substrate preincubated for 15 mins prior ATP addition measured after 60 mins by scintillation counting
Mitogen-activated protein kinase 9, sequence (P45984 whole entry): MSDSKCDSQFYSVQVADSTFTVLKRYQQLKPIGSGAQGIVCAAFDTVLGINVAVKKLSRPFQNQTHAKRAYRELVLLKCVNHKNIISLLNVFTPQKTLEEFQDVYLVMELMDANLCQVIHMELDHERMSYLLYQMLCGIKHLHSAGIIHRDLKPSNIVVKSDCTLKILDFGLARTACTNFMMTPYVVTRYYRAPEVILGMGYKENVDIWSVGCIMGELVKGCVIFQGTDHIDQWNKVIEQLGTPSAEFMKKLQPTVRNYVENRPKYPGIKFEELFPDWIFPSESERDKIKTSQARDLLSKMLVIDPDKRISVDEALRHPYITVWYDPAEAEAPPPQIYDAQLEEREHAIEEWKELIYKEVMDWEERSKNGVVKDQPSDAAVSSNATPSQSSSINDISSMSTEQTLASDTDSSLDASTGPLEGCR

[16] = Clearance in dog at 1 mg/kg, iv; format: ADME, organism-based, Canis lupus familiaris; design: dose 1 mg/kg, route intravenous; conditions: in vivo
[17] = Oral bioavailability in rat; format: ADME, organism-based; conditions: in vivo
[18] = Tmax in rat at 10 mg/kg, po; format: ADME, organism-based; design: dose 10 mg/kg, route oral; conditions: in vivo; outline: as §1
[19] = Tmax in dog at 10 mg/kg, po; format: ADME, organism-based, Canis lupus familiaris; design: dose 10 mg/kg, route oral; conditions: in vivo; outline: as §1
[20] = Cmax in cynomolgus monkey at 10 mg/kg, po; format: ADME, organism-based, Macaca fascicularis; design: dose 10 mg/kg, route oral; conditions: in vivo; outline: as §1
[21] = Oral bioavailability in rat at 10 mg/kg; format: ADME, organism-based; conditions: in vivo; outline: as §1
[22] = AUC in cynomolgus monkey at 1 mg/kg, iv; format: ADME, organism-based, Macaca fascicularis; design: dose 1 mg/kg, route intravenous; conditions: plasma; outline: as §2
[23] = Clearance in rat at 2 mg/kg, iv; format: ADME, organism-based; design: dose 2 mg/kg, route intravenous; conditions: in vivo
Outline: (§3)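 Rats dosed intravenously at 2 mg/kg in a solution of 5% DMA and 30% PEG 400.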

[24] = Mean residence time in cynomolgus monkey at 1 mg/kg, iv; format: ADME, organism-based, Macaca fascicularis; design: dose 1 mg/kg, route intravenous; conditions: in vivo; outline: as §2
[25] = AUC in rat at 2 mg/kg, iv; format: ADME, organism-based; design: dose 2 mg/kg, route intravenous; conditions: plasma; outline: as §3
[26] = AUC in dog at 1 mg/kg, iv; format: ADME, organism-based, Canis lupus familiaris, Plasma; design: dose 1 mg/kg, route intravenous; conditions: plasma
[27] = Cmax in rat at 10 mg/kg, po; format: ADME, organism-based; design: dose 10 mg/kg, route oral; conditions: in vivo; outline: as §1
[28] = Mean residence time in rat at 2 mg/kg, iv; format: ADME, organism-based; design: dose 2 mg/kg, route intravenous; conditions: in vivo; outline: as §3
[29] = Volume of distribution at steady state in rat at 2 mg/kg, iv; format: ADME, organism-based; design: dose 2 mg/kg, route intravenous; conditions: in vivo, read-out: Vdss; outline: as §3
[30] = Cmax in dog at 10 mg/kg, po; format: ADME, organism-based, Canis lupus familiaris; design: dose 10 mg/kg, route oral; conditions: in vivo; outline: as §1
Rattus norvegicus = assay: Antiinflammatory activity in CD rat assessed as inhibition of LPS-stimulated TNFalpha production at 30 mg/kg, po administered 1 hr prior LPS challenge measured after 90 mins by ELISA; format: functional
Outline: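 Acute PK-PD model in rats: compound given by oral gavage at 10 or 30 mg/kg, then lipopolysaccharide injected, and plasma TNF-alpha release measured.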

[31] = AUC in po dosed rat; format: ADME, organism-based; conditions: plasma

IC50 [1]: 1700 nM
IC50 [2]: 980 nM
IC50 [3]: 320 nM
Compound: CC(C)(O)[C@H]1CC[C@H](Nc2ncc3nc(Nc4ccc(F)cc4F)n(C4CCOCC4)c3n2)CC1

Tmax [4]: 49.8 min
AUC [5]: 2.9 µM·h
bioavailability [6]: 48%
AUC [7]: 23 µM·h
Vd [8]: 1.4 L/kg
IC50 [1]: 91 nM
clearance [9]: 7.1 mL/min/kg
IC50 [2]: 4200 nM
AUC [10]: 3.3 µM·h
Vd [11]: 0.8 L/kg
MRT [12]: 60 min
bioavailability [13]: 24%
IC50 [14]: 7 nM
IC50 [15]: 10 nM
clearance [16]: 24 mL/min/kg
IC50 [3]: 51 nM
bioavailability [17]: 33%
Tmax [18]: 42 min
Tmax [19]: 40.2 min
Cmax [20]: 11000 nM
bioavailability [21]: 33%
AUC [22]: 4.7 µM·h
clearance [23]: 39 mL/min/kg
MRT [24]: 108 min
AUC [25]: 1.8 µM·h
AUC [26]: 1.4 µM·h
Cmax [27]: 1200 nM
MRT [28]: 66 min
Vd [29]: 2.5 L/kg
Cmax [30]: 860 nM
Compound: CNC(=O)[C@H]1CC[C@H](Nc2ncc3nc(Nc4c(F)cc(F)cc4F)n([C@H]4CCOC4)c3n2)CC1

IC50 [1]: 200 nM
AUC [31]: 4.7 µM·h
IC50 [2]: 6200 nM
bioavailability [13]: 20%
IC50 [3]: 79 nM
bioavailability [17]: 42%
clearance [23]: 31 mL/min/kg
Compound: CC(C)Nc1ncc2nc(Nc3c(F)cc(F)cc3F)n([C@H]3CC[C@@H](C(=O)NC4CC4)CC3)c2n1
inhibition in vivo at 30 mg/kg (Rattus norvegicus): 92%

AUC [5]: 0.36 µM·h
bioavailability [17]: 8%
clearance [23]: 66 mL/min/kg
Compound: N[C@H]1CC[C@H](Nc2ncc3nc(Nc4ccc(F)cc4F)n(C4CCCC4)c3n2)CC1

IC50 [1]: 2500 nM
IC50 [2]: > 3000 nM
IC50 [3]: 1200 nM
Compound: C[C@]1(O)CC[C@H](Nc2ncc3nc(Nc4ccc(F)cc4F)n(C4CCOCC4)c3n2)CC1

IC50 [1]: 1700 nM
IC50 [2]: > 3000 nM
IC50 [3]: 1300 nM
Compound: CC(C)(O)[C@H]1CC[C@@H](c2ncc3nc(Nc4ccc(F)cc4F)n(C4CCOCC4)c3n2)C1

IC50 [2]: > 3000 nM
Compound: O[C@H]1CC[C@H](Nc2ncc3nc(Nc4c(F)cc(F)cc4F)n([C@@H]4CCOC4)c3n2)CC1

IC50 [1]: 230 nM
AUC [31]: 2.4 µM·h
IC50 [2]: 6400 nM
IC50 [3]: 63 nM
bioavailability [17]: 20%
clearance [23]: 26 mL/min/kg
Compound: CC(C)Nc1ncc2nc(Nc3c(F)cc(F)cc3F)n([C@H]3CC[C@@H](C(=O)N4CCOCC4)CC3)c2n1
inhibition in vivo at 30 mg/kg (Rattus norvegicus): 58%
